Activity calls are given as the source filed them. The rule behind the calls is not given here.

These results are taken from ChEMBL document CHEMBL4732185, “Synthesis, biological evaluation and structure-activity relationship of novel dichloroacetophenones targeting pyruvate dehydrogenase kinases with potent anticancer activity” (Eur J Med Chem, 2021).

For test [1], the system named is A549. The test is described as follows: Antiproliferative activity against human A549 cells assessed as growth inhibition at 10 uM after 72 hrs by MTT assay relative to control. To be noted: read-out: GI. The test is classed as functional. Put shortly: (§1)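 Single-concentration MTT screen on MCF-7 and A549 cells grown in DMEM + 10% FBS. Cells at 3000–6000/well, cultured overnight, then given compound in buffer with 1% DMSO for 72 h. MTT (0.5 mg/mL) added for 4 h, formazan dissolved in DMSO, A570 read. Percent inhibition reported as the average ± S.D. of three independent measurements.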

For test [2], the system named is MCF7. The test is described as follows: Antiproliferative activity against human MCF7 cells assessed as growth inhibition at 10 uM after 72 hrs by MTT assay relative to control. The test is classed as functional. To be noted: read-out: GI. Put shortly: as §1
In general terms: Tetrazolium dyes change colour on reduction, which living cells bring about.

Test [3] deals with MCF7. The test can be described thus: Antiproliferative activity against human MCF7 cells assessed as growth inhibition at 1 uM after 72 hrs by MTT assay relative to control. The test is classed as functional. To be noted: for inhibition of growth at 1 µM: read-out: GI. In a few lines: as §1
A further test is filed under the species Homo sapiens. The test is described as follows: Inhibition of PDK (unknown origin) using RYHGHSMSDP as substrate at 1 uM after 30 mins by Kinase-Glo luminescent assay. (In general: Kinase-Glo reads ATP consumption through a luciferase reaction.)
The test system of test [4] is A549. The test can be described thus: Antiproliferative activity against human A549 cells assessed as growth inhibition at 1 uM after 72 hrs by MTT assay relative to control. The test is classed as functional. The following applies: for inhibition of growth at 1 µM: read-out: GI. Put shortly:
as §1

The term inhibition denotes the percentage by which the read-out fell short of the control. High values mean a strong effect, low ones a weak effect. On to `O=C(c1ccc(NC2CC2)c([N+](=O)[O-])c1)C(Cl)Cl`, for which the inhibition of growth at 10 µM stood at 95.7% in the test with A549 [1] and 96% in the test with MCF7 [2]. Also, the inhibition of growth at 1 µM in the test on MCF7 [3] worked out at 25.7%; in the test with A549 [4] it was 21.6%. In the test filed under Homo sapiens, this compound gave an inhibition of 17.5%.

For the compound `COc1ccc(Nc2ccc(C(=O)C(Cl)Cl)cc2[N+](=O)[O-])cc1OC`, the inhibition of growth at 10 µM turned out to be 96.6% in the test with A549 [1] and 90.5% in the test on MCF7 [2]. Moreover, the inhibition of growth at 1 µM in the test with MCF7 [3] is 24.2%; in the test with A549 [4], 40.5%. The compound also registered an inhibition in the test listed under Homo sapiens of 66.4%.

As for `O=C(c1ccc(-c2ccccc2)c([N+](=O)[O-])c1)C(Cl)Cl`, the figures for the inhibition of growth at 10 µM in the test on A549 [1] and in the test with MCF7 [2] were 92.6% and 56.2%, respectively. Also, the values for the inhibition of growth at 1 µM in the test with MCF7 [3] and in the test with A549 [4] were 15.8% and 8.9%, respectively. The inhibition in the test filed under Homo sapiens is 25.6%.

As to `CC(C)c1ccc(Sc2ccc(C(=O)C(Cl)Cl)cc2[N+](=O)[O-])cc1`, the inhibition of growth at 10 µM in the test with A549 [1] worked out at 76.3%; in the test on MCF7 [2] it was 79.8%. Also, the inhibition of growth at 1 µM with MCF7 [3] was determined as 18.9%; in the test on A549 [4], 12.9%. Besides, the inhibition in the test listed under Homo sapiens stood at 19.5%.

Consider `O=C(c1ccc(Nc2ccc(F)cc2)c([N+](=O)[O-])c1)C(Cl)Cl`, for which the inhibition of growth at 10 µM in the test with A549 [1] worked out at 98.9%; in the test on MCF7 [2], 97.8%. Besides, the inhibition of growth at 1 µM in the test with MCF7 [3] came out at 17.9%; in the test on A549 [4], 23.2%. Further, in the test listed under Homo sapiens, the inhibition was determined as 50.1%.

Consider `CC(C)c1ccc(Oc2ccc(C(=O)C(Cl)Cl)cc2[N+](=O)[O-])cc1`, for which the inhibition of growth at 10 µM in the test on A549 [1] worked out at 90.7%; in the test on MCF7 [2], 85.7%. Also, the inhibition of growth at 1 µM in the test with MCF7 [3] was 28.7%; in the test with A549 [4], 12.5%. Besides, the inhibition in the test filed under Homo sapiens worked out at 39.4%.

Regarding `CN(C)c1ccc(Nc2ccc(C(=O)C(Cl)Cl)cc2[N+](=O)[O-])cc1`, the inhibition of growth at 10 µM in the test with A549 [1] is 98.6%; in the test on MCF7 [2], 93.2%. In addition, the inhibition of growth at 1 µM in the test with MCF7 [3] is 31.6%; with A549 [4], 75%. In the test listed under Homo sapiens, the inhibition amounted to 88.2%.

On to `O=C(c1ccc(N2CCNCC2)c([N+](=O)[O-])c1)C(Cl)Cl`, for which the values for the inhibition of growth at 10 µM in the test with A549 [1] and in the test on MCF7 [2] were 93.1% and 57%, respectively. The “growth inhibition (GI)” value with MCF7 [3] is “inactive”. The inhibition in the test listed under Homo sapiens was found to be 48.6%. Also, the inhibition of growth at 1 µM in the test on A549 [4] was 22.6%.

Take `O=C(c1ccc(-n2ccnc2[N+](=O)[O-])c([N+](=O)[O-])c1)C(Cl)Cl`: the figures for the inhibition of growth at 10 µM with A549 [1] and with MCF7 [2] were 80.9% and 21.4%, respectively. Also, the “growth inhibition (GI)” value in the test on MCF7 [3] and with A549 [4] was “inactive” each time. In the test listed under Homo sapiens, this compound returned an inhibition of 8.1%.

Turning to `COc1cccc2c1C(=O)c1c(O)c3c(c(O)c1C2=O)C[C@@](O)(C(=O)CO)C[C@@H]3O[C@H]1C[C@H](N)[C@H](O)[C@H](C)O1` [DOXORUBICIN], the inhibition of growth at 10 µM in the test with A549 [1] was found to be 98.5%; in the test with MCF7 [2] it was 97.5%. Further, the inhibition of growth at 1 µM with MCF7 [3] was 59.8%; in the test with A549 [4], 81.2%.

As for `O=C(c1ccc(-n2ccnc2)c([N+](=O)[O-])c1)C(Cl)Cl`, the inhibition of growth at 10 µM is 96.6% in the test on A549 [1] and 90.5% in the test on MCF7 [2]. Besides, the inhibition of growth at 1 µM in the test with MCF7 [3] was found to be 24.2%; with A549 [4], 30.5%. This compound also displayed an inhibition in the test filed under Homo sapiens of 20.5%.

For the compound `O=C(c1ccc(-c2ccsc2)c([N+](=O)[O-])c1)C(Cl)Cl`, the results for the inhibition of growth at 10 µM in the test with A549 [1] and in the test with MCF7 [2] were 94.4% and 43.5%, respectively. Besides, the inhibition of growth at 1 µM in the test with MCF7 [3] is 7.5%; with A549 [4] it was 14.4%. Moreover, the inhibition in the test listed under Homo sapiens is 26.5%.

On to `O=C(c1ccc(N2CCCCC2)c([N+](=O)[O-])c1)C(Cl)Cl`, for which the inhibition of growth at 10 µM amounted to 97.1% with A549 [1] and 95.8% in the test with MCF7 [2]. Moreover, the inhibition of growth at 1 µM in the test with MCF7 [3] amounted to 22.4%; in the test with A549 [4] it was 38.9%. This compound showed an inhibition in the test filed under Homo sapiens of 40.2%.

Regarding `O=C(c1ccc(-c2ccc(F)cc2)c([N+](=O)[O-])c1)C(Cl)Cl`, the inhibition of growth at 10 µM in the test with A549 [1] came out at 95.3%; in the test with MCF7 [2], 91.6%. The values for the inhibition of growth at 1 µM in the test with MCF7 [3] and in the test on A549 [4] were 30.8% and 44.7%, respectively. The inhibition in the test listed under Homo sapiens amounted to 12.1%.

For the compound `COc1ccc(Nc2ccc(C(=O)C(Cl)Cl)cc2[N+](=O)[O-])cc1`, the inhibition of growth at 10 µM in the test with A549 [1] turned out to be 97.7%; with MCF7 [2], 95.9%. For the same compound, the inhibition of growth at 1 µM came out at 29.2% with MCF7 [3] and 45% with A549 [4]. Further, the inhibition in the test filed under Homo sapiens turned out to be 55.7%.

Turning to `O=C(c1ccc(N2CCOCC2)c([N+](=O)[O-])c1)C(Cl)Cl`, the inhibition of growth at 10 µM in the test on A549 [1] worked out at 95.6%; in the test with MCF7 [2], 90.4%. Moreover, the inhibition of growth at 1 µM in the test with MCF7 [3] worked out at 18.9%; in the test with A549 [4] it was 10.1%. Also, the inhibition in the test filed under Homo sapiens is 36.9%.

For the compound `O=C(c1ccc(-n2cncn2)c([N+](=O)[O-])c1)C(Cl)Cl`, the inhibition of growth at 10 µM worked out at 58.9% with A549 [1] and 11.9% with MCF7 [2]. In addition, the “growth inhibition (GI)” value with MCF7 [3] and in the test on A549 [4] was “inactive” each time. The compound further returned an inhibition in the test listed under Homo sapiens of 17.4%.

Regarding `O=C(c1ccc(Nc2ccccc2)c([N+](=O)[O-])c1)C(Cl)Cl`, the inhibition of growth at 10 µM with A549 [1] worked out at 97.4%; with MCF7 [2], 97.1%. In addition, the inhibition of growth at 1 µM was found to be 26.3% with MCF7 [3] and 46.1% in the test on A549 [4]. The same compound gave an inhibition in the test listed under Homo sapiens of 60.7%.

`Cc1ccc(Nc2ccc(C(=O)C(Cl)Cl)cc2[N+](=O)[O-])cc1`: the inhibition of growth at 10 µM worked out at 97.3% with A549 [1] and 88.9% with MCF7 [2]. The inhibition of growth at 1 µM amounted to 12.1% with MCF7 [3] and 48.1% in the test on A549 [4]. The compound also registered an inhibition in the test listed under Homo sapiens of 64.4%.

With `O=C(c1ccc(N2CCCC2)c([N+](=O)[O-])c1)C(Cl)Cl`, the inhibition of growth at 10 µM in the test on A549 [1] came out at 97.3%; with MCF7 [2] it was 94.6%. Moreover, the inhibition of growth at 1 µM was found to be 23% in the test on MCF7 [3] and 30.6% with A549 [4]. Moreover, the inhibition in the test filed under Homo sapiens worked out at 32.4%.

Turning to `O=C(c1ccc(C2CC2)c([N+](=O)[O-])c1)C(Cl)Cl`, the inhibition of growth at 10 µM in the test on A549 [1] is 95.9%; in the test with MCF7 [2] it was 87.8%. In addition, the inhibition of growth at 1 µM in the test with MCF7 [3] worked out at 31.3%; with A549 [4], 40.1%. Moreover, in the test filed under Homo sapiens, the inhibition worked out at 17.3%.

Regarding `CCOc1ccc(Nc2ccc(C(=O)C(Cl)Cl)cc2[N+](=O)[O-])cc1`, the values for the inhibition of growth at 10 µM with A549 [1] and in the test with MCF7 [2] were 97.4% and 93.8%, respectively. The values for the inhibition of growth at 1 µM in the test on MCF7 [3] and in the test on A549 [4] were 18.8% and 52.9%, respectively. Besides, the inhibition in the test listed under Homo sapiens turned out to be 68.7%.

On to `O=C(c1ccc(-c2ccc(OC(F)(F)F)cc2)c([N+](=O)[O-])c1)C(Cl)Cl`, for which the inhibition of growth at 10 µM in the test with A549 [1] was found to be 93.6%; in the test with MCF7 [2] it was 97.8%. Moreover, the inhibition of growth at 1 µM in the test with MCF7 [3] was 24.7%; with A549 [4], 36.3%. The same compound registered an inhibition in the test listed under Homo sapiens of 21.4%.

For the compound `Cc1ccc(-c2ccc(C(=O)C(Cl)Cl)cc2[N+](=O)[O-])cc1`, the inhibition of growth at 10 µM worked out at 96% in the test on A549 [1] and 89.1% with MCF7 [2]. Moreover, the inhibition of growth at 1 µM with MCF7 [3] amounted to 26.4%; in the test with A549 [4], 13.8%. This compound came in with an inhibition in the test filed under Homo sapiens of 5.9%.
